From ChEMBL document CHEMBL5058577, “EUbOPEN Chemogenomics Library 2 (Multiplex)” (2022)

System: HEK-293T
Assay: Multiplex assay against HEK293T
Type: toxicity, cell-based
Conditions: human
Method in brief: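 Cells stained live at seeding with Hoechst33342, BioTracker Green Microtubule Cytoskeleton Dye, MitoTracker Red and Annexin V Alexa Fluor 680 were imaged on a CQ1 microscope at 37°C and 5% CO2 after compound addition. Their classification by CellPathfinder machine-learning gating ran from Hoechst high-intensity objects versus normal cells, to healthy, pyknosed or fragmented nuclei among normal cells, to mitotic or apoptotic among pyknosed cells. Tubulin, mitochondrial-mass and membrane-permeability phenotypes are per cents of healthy-nucleus cells.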

[1] = 12 h, 1 µM, compound concentration 1 uM, replicate 1
[2] = 12 h, 1 µM, compound concentration 1 uM, replicate 2
[3] = 12 h, 10 µM, compound concentration 10 uM, replicate 1
[4] = 12 h, 10 µM, compound concentration 10 uM, replicate 2
[5] = 24 h, 1 µM, compound concentration 1 uM, replicate 1
[6] = 24 h, 1 µM, compound concentration 1 uM, replicate 2
[7] = 24 h, 10 µM, compound concentration 10 uM, replicate 1
[8] = 24 h, 10 µM, compound concentration 10 uM, replicate 2
[9] = 48 h, 1 µM, compound concentration 1 uM, replicate 1
[10] = 48 h, 1 µM, compound concentration 1 uM, replicate 2
[11] = 48 h, 10 µM, compound concentration 10 uM, replicate 1
[12] = 48 h, 10 µM, compound concentration 10 uM, replicate 2

## CCCOc1ccc2[nH]cc(C3=CCNCC3)c2n1.Cl
[1]
  Population Apoptotic (%): 32%
  Population Fragmented Nuclei (%): 5%
  Population Healthy Nuclei (%): 81%
  Population Hoechst High Intensity Objects (%): 5%
  Population Membrane Permeable-Phenotype (%): 0%
  Population Mitochondria Different-Phenotype (%): 41%
  Population Mitotic Cells (%): 68%
  Population Normal (%): 94%
  Population Pyknosed Nuclei (%): 12%
  Population Tubulin-Different-Phenotype (%): 39%
  Total Cell Count: 416
[2]
  Population Apoptotic (%): 44%
  Population Fragmented Nuclei (%): 6%
  Population Healthy Nuclei (%): 82%
  Population Hoechst High Intensity Objects (%): 4%
  Population Mitochondria Different-Phenotype (%): 52%
  Population Mitotic Cells (%): 55%
  Population Normal (%): 95%
  Population Pyknosed Nuclei (%): 10%
  Population Tubulin-Different-Phenotype (%): 21%
  Total Cell Count: 344
[3]
  Population Apoptotic (%): 43%
  Population Fragmented Nuclei (%): 5%
  Population Healthy Nuclei (%): 78%
  Population Hoechst High Intensity Objects (%): 10%
  Population Membrane Permeable-Phenotype (%): 0%
  Population Mitochondria Different-Phenotype (%): 58%
  Population Mitotic Cells (%): 56%
  Population Normal (%): 89%
  Population Pyknosed Nuclei (%): 15%
  Population Tubulin-Different-Phenotype (%): 41%
  Total Cell Count: 446
[4]
  Population Apoptotic (%): 55%
  Population Fragmented Nuclei (%): 6%
  Population Healthy Nuclei (%): 82%
  Population Hoechst High Intensity Objects (%): 4%
  Population Mitochondria Different-Phenotype (%): 76%
  Population Mitotic Cells (%): 44%
  Population Normal (%): 95%
  Population Pyknosed Nuclei (%): 11%
  Total Cell Count: 387
[5]
  Population Apoptotic (%): 28%
  Population Fragmented Nuclei (%): 10%
  Population Healthy Nuclei (%): 76%
  Population Hoechst High Intensity Objects (%): 3%
  Population Membrane Permeable-Phenotype (%): 0%
  Population Mitochondria Different-Phenotype (%): 26%
  Population Mitotic Cells (%): 71%
  Population Normal (%): 96%
  Population Pyknosed Nuclei (%): 12%
  Population Tubulin-Different-Phenotype (%): 24%
  Total Cell Count: 558
[6]
  Population Apoptotic (%): 35%
  Population Fragmented Nuclei (%): 9%
  Population Healthy Nuclei (%): 80%
  Population Hoechst High Intensity Objects (%): 2%
  Population Membrane Permeable-Phenotype (%): 1%
  Population Mitochondria Different-Phenotype (%): 29%
  Population Mitotic Cells (%): 64%
  Population Normal (%): 97%
  Population Pyknosed Nuclei (%): 9%
  Population Tubulin-Different-Phenotype (%): 14%
  Total Cell Count: 425
[7]
  Population Apoptotic (%): 39%
  Population Fragmented Nuclei (%): 12%
  Population Healthy Nuclei (%): 74%
  Population Hoechst High Intensity Objects (%): 7%
  Population Membrane Permeable-Phenotype (%): 0%
  Population Mitochondria Different-Phenotype (%): 50%
  Population Mitotic Cells (%): 60%
  Population Normal (%): 92%
  Population Pyknosed Nuclei (%): 12%
  Population Tubulin-Different-Phenotype (%): 38%
  Total Cell Count: 583
[8]
  Population Apoptotic (%): 51%
  Population Fragmented Nuclei (%): 6%
  Population Healthy Nuclei (%): 81%
  Population Hoechst High Intensity Objects (%): 3%
  Population Mitochondria Different-Phenotype (%): 63%
  Population Mitotic Cells (%): 48%
  Population Normal (%): 96%
  Population Pyknosed Nuclei (%): 11%
  Population Tubulin-Different-Phenotype (%): 34%
  Total Cell Count: 502
[9]
  Population Apoptotic (%): 17%
  Population Fragmented Nuclei (%): 13%
  Population Healthy Nuclei (%): 79%
  Population Hoechst High Intensity Objects (%): 2%
  Population Membrane Permeable-Phenotype (%): 0%
  Population Mitochondria Different-Phenotype (%): 15%
  Population Mitotic Cells (%): 82%
  Population Normal (%): 97%
  Population Pyknosed Nuclei (%): 6%
  Population Tubulin-Different-Phenotype (%): 12%
  Total Cell Count: 872
[10]
  Population Apoptotic (%): 38%
  Population Fragmented Nuclei (%): 9%
  Population Healthy Nuclei (%): 82%
  Population Hoechst High Intensity Objects (%): 1%
  Population Membrane Permeable-Phenotype (%): 1%
  Population Mitochondria Different-Phenotype (%): 20%
  Population Mitotic Cells (%): 61%
  Population Normal (%): 98%
  Population Pyknosed Nuclei (%): 7%
  Population Tubulin-Different-Phenotype (%): 9%
  Total Cell Count: 657
[11]
  Population Apoptotic (%): 35%
  Population Fragmented Nuclei (%): 14%
  Population Healthy Nuclei (%): 76%
  Population Hoechst High Intensity Objects (%): 6%
  Population Membrane Permeable-Phenotype (%): 0%
  Population Mitochondria Different-Phenotype (%): 41%
  Population Mitotic Cells (%): 64%
  Population Normal (%): 93%
  Population Pyknosed Nuclei (%): 8%
  Population Tubulin-Different-Phenotype (%): 23%
  Total Cell Count: 776
[12]
  Population Apoptotic (%): 26%
  Population Fragmented Nuclei (%): 13%
  Population Healthy Nuclei (%): 80%
  Population Hoechst High Intensity Objects (%): 5%
  Population Mitochondria Different-Phenotype (%): 37%
  Population Mitotic Cells (%): 73%
  Population Normal (%): 94%
  Population Pyknosed Nuclei (%): 6%
  Population Tubulin-Different-Phenotype (%): 20%
  Total Cell Count: 733
